Unmarked numbers belong to inactive results. Inconclusive results are not listed. Calls of active or inactive are those of the source.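 The calls were made as follows, unless noted: active = viability at or below 27.92% in each of two runs, the all-compound median minus 4 SD; inconclusive = no clear call, values can overlap the other calls; inactive = the rest.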

Test [1] in a line: S. cerevisiae growth inhibition in permissive medium (OD615), pilot counter-assay for S. cerevisiae lifespan shortening project, permissive growth control (AID 705;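 active = growth inhibition above 25% in both replicates, a cutoff set 3 SD above the mean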). The following applies: OD615, 24 h, at 10 µM, hits give high values. The method in brief: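 Test system: Saccharomyces cerevisiae strain carrying genetically modified DeaD replicative-lifespan system; buffer or medium: SC raffinose/galactose permissive medium; dosing: one dose 10 µM, DMSO 0.25% final; times: 24 h exposure, 30 °C; measured by: OD at 615 nm; read-out basis: growth inhibition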

The nature of test [2]: S. cerevisiae growth inhibition in restrictive medium, OD615, pilot screen, restrictive growth control, yeast lifespan reduction project (AID 706;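 active = growth inhibition above a set limit, 3 SD over mean compound inhibition, in both replicates, cut at about 43% in these data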;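 also: modified DeaD lifespan yeast strain shifted to restrictive glucose medium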). The settings on record: OD615, 48 h, at 10 µM, hits give high values. The method in brief: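 material = engineered S. cerevisiae DeaD strain | buffer or medium = glucose-based CSMM-D restrictive medium | dosing = one concentration, 10 µM final, 0.25% DMSO | schedule = 4 h pre-growth plus 48 h compound exposure, 30 °C | detection = OD615 absorbance reading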

Test [3] is described as follows: doxorubicin toxicity protection in MRP-1 cells – H69AR cells, CellTiter-Glo, duplicate, MRP-1 activator project, pilot screen (AID 807;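 active = viability increase at or above a cutoff of the median across tested compounds plus 3 SD, cut at about 8.5% in these data, passing the limit was not always enough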;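 also: compound pretreatment 18-22 h then 72 h combined with doxorubicin; 0% = doxorubicin alone and 100% = vehicle without doxorubicin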). The following applies: H69AR viability with doxorubicin, CellTiter-Glo luminescence; at 10 µM; hits give high values.
Test [4] in a line: viability of HCT116 without oncogenic beta-catenin – human colon tumor cells, pilot screen (AID 823;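 active = cell viability at or below a set limit in both duplicate runs, the limit being the all-compound median minus 4 SD, cut at about 23% in these data, passing the limit was not always enough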;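 also: 0% = wells killed by 20 µM Hyamine and 100% = untreated DMSO cell wells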). The settings on record: HCT116 beta-catenin knockout viability, CellTiter-Glo, 60 h; at 10 µM; hits give low values. (ATP-based viability assays read luminescence as a measure of living cells.)
A short description of test [5]: viability of PTEN-null HCT116 cells – cell-based, HCT116 clonal line, CellTiter-Glo, pilot screen (AID 824).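 Also: 0% = 20 µM Hyamine control and 100% = vehicle cell control.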 The settings on record: HCT116 PTEN-deleted viability, 60 h, at 10 µM, hits give low values.
The nature of test [6]: RAM pathway blockade in budding yeast – dse1pr::URA3 reporter, 5-FOA selection, pilot screen (AID 869;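 active = inhibition over a set limit, the all-compound mean plus 3 SD, in both replicate runs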;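 also: 0% = DMSO wells with no growth and 100% = 10 µM 1-NA-PP1 with full growth; RAM network block rescues cells from 5-FOA so hits raise OD615 growth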). The settings on record: S. cerevisiae dse1pr::URA3 5-FOA growth, OD615, 2 d; at 10 µM; hits give high values; strain carries analog-sensitive mutant Cbk1 kinase.
A short description of test [7]: RAM signaling pathway blockade in yeast – S. cerevisiae, Pdr1DBD-CYC8 efflux-inhibited sensitized strain, primary screen (AID 1298;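 active = RAM network inhibition above 8.4% in each of two replicates, 3 SD over the compound average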;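 also: 0% = DMSO untreated cells without growth and 100% = 10 µM 1-NA-PP1 full growth; higher means more yeast growth rescued from 5-FOA killing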). The following applies: S. cerevisiae cbk1-as DSE1-URA3 strain, 5-FOA growth OD615, 2 d; at 50 µM; hits give high values.

On to `O=S(=O)(NC1c2cccc3cccc(c23)C1N1CCNCC1)c1ccccc1` (stereo unspecified), for which the values for the growth inhibition in test [1] and in test [2] were -10.4% and -14.2%, respectively. Besides, in test [3], the viability increase was -5.27%. Besides, the viability in test [4] is 68%; in test [5], 74.8%. The inhibition in test [6] was 1.62%. In addition, the RAM network inhibition in test [7] is 2.72%.

Turning to `Nc1nc(-c2ccc3c(c2)CCCC3)cs1`, the growth inhibition is 2.05% in test [1] and 29.1% in test [2]. Also, the viability increase in test [3] was -0.58%. Also, the viability in test [4] was 86.2%; in test [5] it was 88.2%. Further, in test [6], the inhibition is 0.275%. The RAM network inhibition in test [7] is 2.64%.

`CCc1ccccc1S(=O)(=O)Cc1ccc(C(=O)NC(C)C)o1`: the growth inhibition is -2.43% in test [1] and -2.4% in test [2]. Further, the viability increase in test [3] was -1.52%. For the same molecule, the viability in test [4] is 107%; in test [5], 97.6%. In addition, the inhibition in test [6] was 1.24%. Also, the RAM network inhibition in test [7] is 3.36%.

In the case of `C=CCn1c(O)c(C2=c3ccccc3=NC2=O)sc1=Nc1ccc(O)cc1`, the growth inhibition in test [1] is -4.33%; in test [2], -12%. Further, the viability increase in test [3] was -8.74%. Besides, the figures for the viability in test [4] and in test [5] were 2.1% (active) and 1.53% (active), respectively. Besides, the inhibition in test [6] is 1.98%. For the same molecule, in test [7], the RAM network inhibition is 2.7%.

With `O=C(CSCC(=O)N1CCOCC1)Nc1nc(-c2ccc3c(c2)OCO3)cs1`, the growth inhibition was -15% in test [1] and -3.92% in test [2]. Moreover, the viability increase in test [3] was -3.99%. Moreover, the viability in test [4] was 100%; in test [5], 97.3%. The inhibition in test [6] is 0.47%. For the same molecule, the RAM network inhibition in test [7] was 6.38%.

With `CCc1c(C)sc(NC(=O)c2cc(C3CC3)on2)c1C#N`, the growth inhibition was -7.33% in test [1] and 15% in test [2]. Besides, the viability increase in test [3] was 1.11%. The viability is 99% in test [4] and 102% in test [5]. Also, the inhibition in test [6] is 3.36%. The RAM network inhibition in test [7] was -0.84%.

In the case of `NC(=O)c1ccsc1NC(=O)c1ccco1`, the growth inhibition was 7.15% in test [1] and 20.1% in test [2]. Moreover, the viability increase in test [3] was -1.54%. Moreover, the viability is 102% in test [4] and 99% in test [5]. Further, the inhibition in test [6] was 1.1%. For the same molecule, in test [7], the RAM network inhibition is 1.1%.

As for `Cc1cc(C)c(NC(=O)CSc2nnc(-c3ccncc3)n2Cc2ccco2)c(Cl)c1`, the growth inhibition in test [1] was 6.26%; in test [2] it was 12.8%. For the same molecule, in test [3], the viability increase is -0.79%. Besides, the viability is 98% in test [4] and 93.1% in test [5]. In test [6], the inhibition was 1.79%. Moreover, in test [7], the RAM network inhibition was 6.08%.

For `O=C(CCSCCc1ccccn1)Nc1nccs1`, the values for the growth inhibition in test [1] and in test [2] were 6.12% and 8.44%, respectively. The viability increase in test [3] is -0.56%. In addition, the viability in test [4] was 102%; in test [5] it was 94.8%. The inhibition in test [6] was 2.55%. The RAM network inhibition in test [7] is 0.66%.

In the case of `O=C(Cn1cc2c(n1)CCCC2)NCCCN1CCN(Cc2ccccc2)CC1`, the growth inhibition in test [1] was -1.54%; in test [2], -1.17%. The viability increase in test [3] is -2.71%. Besides, the results for the viability in test [4] and in test [5] were 91.5% and 93.2%, respectively. The inhibition in test [6] was 0.61%. In addition, the RAM network inhibition in test [7] was -0.1%.

In the case of `O=c1c2ccccc2ncn1-c1ccc2c(c1)OCCO2`, the growth inhibition in test [1] was -2.29%; in test [2], -19.6%. For the same molecule, the viability increase in test [3] was -0.34%. The viability in test [4] was 101%; in test [5], 94%. Moreover, in test [6], the inhibition was 0.6%. Also, the RAM network inhibition in test [7] is 0.78%.

On to `CCOCCCNC(=O)C(NC(=O)CNC(C)=O)c1ccc(Cl)cc1` (stereo unspecified), for which the growth inhibition in test [1] is -10.1%; in test [2], -12.2%. For the same molecule, in test [3], the viability increase was -0.33%. In addition, the viability in test [4] is 102%; in test [5], 101%. In addition, the inhibition in test [6] is 2.1%. The RAM network inhibition in test [7] is 2.91%.

Turning to `O=C(C1CCN(S(=O)(=O)c2ccc(F)cc2)CC1)N1CCOCC1`, the growth inhibition is -6.2% in test [1] and -6.82% in test [2]. Besides, the viability increase in test [3] was 0.84%. Also, the viability in test [4] and in test [5] was 103% each time. In addition, the inhibition in test [6] was 2.23%. Moreover, in test [7], the RAM network inhibition was 1.75%.

As to `Cc1cccc(NC(=O)Cn2cnc3sc(C)c(S(=O)(=O)N4CCC(C)CC4)c3c2=O)n1`, the growth inhibition in test [1] is -9.9%; in test [2] it was -17.3%. In addition, the viability increase in test [3] is -1.12%. Also, the viability was 95.2% in test [4] and 99.1% in test [5]. Moreover, the inhibition in test [6] was 2.16%. In test [7], the RAM network inhibition was 9.71%.

For the molecule `CC(=O)NC(O)C(=O)c1ccccc1` (stereo unspecified), the growth inhibition in test [1] is 5.71%; in test [2] it was 3.38%. In addition, the viability increase in test [3] is -2.24%. In addition, the viability in test [4] is 97%; in test [5] it was 89.6%. The inhibition in test [6] is -0.095%. In test [7], the RAM network inhibition is 3.35%.

As to `Cc1cc(NC(=O)COn2nnc3ccc(Cl)cc32)no1`, the growth inhibition was -6.7% in test [1] and 1.51% in test [2]. In addition, the viability increase in test [3] is 1.22%. Besides, the viability in test [4] was 94.3%; in test [5] it was 91.2%. For the same molecule, the inhibition in test [6] was 0.535%. For the same molecule, the RAM network inhibition in test [7] is 2.19%.

Turning to `NC(=O)c1cc(Cl)cn(-c2ccccc2)c1=O`, the figures for the growth inhibition in test [1] and in test [2] were -13% and -5.85%, respectively. Also, in test [3], the viability increase is -0.12%. Besides, the viability in test [4] is 99.7%; in test [5], 95%. Also, the inhibition in test [6] was 1.81%. In test [7], the RAM network inhibition is 4.23%.

`Cc1ccc(NC(=O)CSc2nnc(Cn3c(=O)sc4ccccc43)n2C)cc1Cl`: the growth inhibition in test [1] was -1.48%; in test [2], -18.1%. Moreover, the viability increase in test [3] was -4.78%. Besides, the viability in test [4] is 92.3%; in test [5], 86.6%. Also, the inhibition in test [6] was 1.81%. In addition, in test [7], the RAM network inhibition was 4.65%.

The viability is a read-out of living cells in per cent, often relative to untreated cells. As a reminder, the inhibition is the drop in the measured response relative to a control, in per cent.

The values above are taken from PubChem BioAssay.
